UHRF1 MBD2 ctr: UHRF1 methyl-DNA binding inhibition; AID 687016; inhibition, % at 4.4 µM; UHRF1 binding to methylated oligo, TR-FRET; actives 0.75% (n = 370,000);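 further: UHRF1 SRA domain binding a hemimethylated CpG hairpin DNA probe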
Target sequence (Q96T88 whole entry, looked up, the tested form may be a part): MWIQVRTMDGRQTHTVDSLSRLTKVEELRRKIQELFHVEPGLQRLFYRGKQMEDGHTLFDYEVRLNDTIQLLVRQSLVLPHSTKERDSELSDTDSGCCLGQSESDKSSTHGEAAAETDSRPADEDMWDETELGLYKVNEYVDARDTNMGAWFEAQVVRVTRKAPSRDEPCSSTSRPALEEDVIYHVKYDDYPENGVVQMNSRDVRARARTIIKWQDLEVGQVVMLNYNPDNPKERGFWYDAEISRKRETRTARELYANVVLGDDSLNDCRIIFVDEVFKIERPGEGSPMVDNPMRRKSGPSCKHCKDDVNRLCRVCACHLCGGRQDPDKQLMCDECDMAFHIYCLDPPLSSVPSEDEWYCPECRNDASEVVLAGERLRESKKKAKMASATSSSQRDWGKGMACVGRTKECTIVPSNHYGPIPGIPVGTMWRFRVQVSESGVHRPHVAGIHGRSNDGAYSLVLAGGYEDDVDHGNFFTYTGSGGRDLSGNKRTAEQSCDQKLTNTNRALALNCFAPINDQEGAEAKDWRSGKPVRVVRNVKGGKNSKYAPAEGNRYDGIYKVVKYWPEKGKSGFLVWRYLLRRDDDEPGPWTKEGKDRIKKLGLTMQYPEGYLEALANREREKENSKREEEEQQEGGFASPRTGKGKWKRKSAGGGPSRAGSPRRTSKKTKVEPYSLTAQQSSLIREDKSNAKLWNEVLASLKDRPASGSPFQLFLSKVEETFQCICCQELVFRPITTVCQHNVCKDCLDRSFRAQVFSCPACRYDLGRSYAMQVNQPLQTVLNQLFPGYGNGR
B2AR ag: human beta-2 adrenergic receptor agonism by FAP. actives 0.43% (n = 340,000). response, % (no concentration beside the values). P07550. AID 504454. Am2.2-beta2AR cells, FAP receptor internalization, flow cytometry;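 active means response above a set limit, near 3 SD of response in nonfluorescent compounds, cut at about 42% in these data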
ABHD5-PLIN5 inh: ABHD5-PLIN5 protein interaction inhibition; inhibition, % at 4 µM; actives 0.78% (n = 360,000); AID 602281; Split G. princeps luciferase complementation, luminescence, 4 h; Q00G26+Q8WTS1;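 active means inhibition above the mean inhibition across every tested compound plus 3 SD, cut at about 22% in these data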
Arr AP2 block: blocks beta-arrestin peptide binding to AP2 adaptin; FITC-arrestin peptide / GST-AP2 beads, flow cytometry; AP2 beta2 appendage carries R879A mutation; inhibition, % at 10 µM; actives 0.31% (n = 340,000);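 active means inhibition above a set limit, near 3 SD of compounds lacking own fluorescence, cut at about 54% in these data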
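System: GST-AP2 R879A glutathione beads; medium: PBS, Tween 20 0.05%, BSA 0.1%; reagent: fluorescein-tagged arrestin peptide at 50 nM final; schedule: pre-incubation 12 min, peptide binding 1 h, room temperature; detection: flow cytometry, FL1 (488/535 nm); read-out: inhibition as reduced fluorescein signal on beads, percent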
MBD2 DNA inh: inhibitors of human MBD2 binding to methylated oligonucleotide; Q9UBB5; TR-FRET; inhibition, % at 4.4 µM; actives 0.31% (n = 370,000); in the data active means inhibition above about 13%
Rin1 Abl inh: blocks binding of human Rin1 to Abl | actives 0.4% (n = 360,000) | TR-FRET Rin1/Abl binding, biochemical | inhibition, % at 7.35 µM; in the data active means inhibition above about 5%, passing the limit was not always enough
UHRF1 DNA bind: inhibits human UHRF1 binding to methylated oligonucleotide, MBD2 counter-screen | shares compounds with MBD2 DNA inh | TR-FRET | inhibition, % at 4.4 µM | actives 25% (n = 1,000);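 further: UHRF1 SRA domain binding a labeled hemimethylated CpG hairpin DNA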
MBD2 confirm: MBD2-DBD methyl-DNA binding inhibition, TR-FRET confirmation; shares compounds with MBD2 DNA inh; TR-FRET MBD2-DBD binding to methylated oligonucleotide; inhibition, % at 4.4 µM; actives 26% (n = 1,000); in the data active means inhibition above about 14%
Each line names hits and unclear results; the compound was inactive in the other large screens (follow-up assays come after a bar, where shown); ! = not confirmed by another sample. Hits are enriched below; roughly 2.5% of the tested compounds scored in any of these assays. Unless noted, no stated cut-off is given here; in the data, active means inhibition above about 21%; inactive means the rest.

CCc1nnc(NC(=O)CSc2nnc(CNC(=O)c3ccccc3)o2)s1	MBD2 DNA inh 22 (no result: B2AR ag, Arr AP2 block) | UHRF1 DNA bind inactive | MBD2 confirm inactive
CCN(CC)CCNC(=O)c1ccc(NC(=O)c2cccc(S(=O)(=O)Nc3ccc(C)cc3)c2)cc1	none
CC(=O)Nc1sc2c(c1-c1nc3ccccc3s1)CCN(C)C2	MBD2 DNA inh 28 (no result: B2AR ag, ABHD5-PLIN5 inh, Arr AP2 block, Rin1 Abl inh) | UHRF1 DNA bind inactive | MBD2 confirm 42
CC(C)CC1Nc2ncnc(N3CCOCC3)c2N(Cc2ccc(Cl)cc2)C1=O (stereo not drawn)	UHRF1 MBD2 ctr 24!, MBD2 DNA inh 21! | UHRF1 DNA bind inactive | MBD2 confirm inactive
CCOc1ccc(CNC(=O)c2ccco2)cc1	none
Cc1ccc(CSc2nnc(-c3n[nH]c4c3CCC4)n2N)cc1	none (no result: B2AR ag, ABHD5-PLIN5 inh, Arr AP2 block, Rin1 Abl inh)
C[C@H](O)[C@@H]1CN2CCc3c([nH]c4c(-c5ccc6c(c5)OCO6)cccc34)[C@@H]2C[C@@H]1N(C)C(=S)NCCc1ccccc1	none (no result: B2AR ag, ABHD5-PLIN5 inh, Arr AP2 block, Rin1 Abl inh)
COc1ccc(-n2c(SCC(=O)Nc3ccccc3-c3ccccc3)nnc2-c2ccco2)cc1	none (no result: B2AR ag, ABHD5-PLIN5 inh, Arr AP2 block, Rin1 Abl inh)
CN(CCC#N)C(=O)COC(=O)c1c2c(nc3ccccc13)/C(=C\c1ccco1)CC2	UHRF1 MBD2 ctr 41, MBD2 DNA inh 20 | UHRF1 DNA bind 35 | MBD2 confirm 29
Cc1ccc(OCC(=O)NNC(=O)C2CCCO2)c(C)c1 (stereo not drawn)	MBD2 DNA inh 18 | UHRF1 DNA bind inactive | MBD2 confirm inactive
O=C(CCSCc1cccc(Cl)c1)NC1CCCC1	none
CC(C)(CS(=O)(=O)[O-])NC(=O)CC[N+](C)(C)CCO	UHRF1 MBD2 ctr 92, MBD2 DNA inh 54 | UHRF1 DNA bind 95 | MBD2 confirm 85
Cc1ccc(N(CN2CCCC2=O)C(=O)c2ccccc2)cc1	MBD2 DNA inh 17 | UHRF1 DNA bind inactive | MBD2 confirm inactive
CCOC(=O)Nc1nc(-c2ccc(Cl)cc2Cl)cs1	MBD2 DNA inh 13 | UHRF1 DNA bind 26 | MBD2 confirm inactive
O=S(=O)(Nc1nc(-c2ccco2)c(-c2ccco2)s1)c1ccc(F)cc1F	UHRF1 MBD2 ctr 59, MBD2 DNA inh 23 (no result: B2AR ag, Arr AP2 block) | UHRF1 DNA bind inactive | MBD2 confirm inactive
COc1ccc(-n2c(SCC(=O)Nc3ccc(S(=O)(=O)Nc4nccs4)cc3)nnc2-c2ccccc2)cc1	none (no result: B2AR ag, ABHD5-PLIN5 inh, Arr AP2 block, Rin1 Abl inh)
CC(=O)Nc1sc2c(c1-c1nc3ccccc3s1)CCCN(C(C)C)C2	UHRF1 MBD2 ctr 28, MBD2 DNA inh 50 (no result: B2AR ag, ABHD5-PLIN5 inh, Arr AP2 block, Rin1 Abl inh) | UHRF1 DNA bind 35 | MBD2 confirm 55
Cc1ccc(S(=O)(=O)n2cnc3cc([N+](=O)[O-])ccc32)cc1C	MBD2 DNA inh 14 | UHRF1 DNA bind inactive | MBD2 confirm inactive
CC(C)(C)N1Cc2nnn(Cc3ccccc3)c2-c2ccccc2S1(=O)=O	none (no result: B2AR ag, ABHD5-PLIN5 inh, Arr AP2 block, Rin1 Abl inh)
Cc1cc(NS(=O)(=O)c2ccc(NC(=S)NC(=O)c3cccnc3)cc2)no1	UHRF1 MBD2 ctr 65, MBD2 DNA inh 27 | UHRF1 DNA bind inactive | MBD2 confirm inactive
CCc1ccccc1NC(=O)CCS(=O)(=O)c1ccc(OC)cc1	UHRF1 MBD2 ctr 75, MBD2 DNA inh 40 | UHRF1 DNA bind inactive | MBD2 confirm inactive
O=C(OCc1cn(Cc2cc(F)cc(F)c2)nn1)N1CCOCC1	none (no result: B2AR ag, ABHD5-PLIN5 inh, Arr AP2 block, Rin1 Abl inh)
CC(=O)Nc1sc2c(c1-c1nc3ccccc3s1)CN(C(C)C)CC2	MBD2 DNA inh 36 | UHRF1 DNA bind 24 | MBD2 confirm 57
CSc1ncccc1C(=O)OCc1ccc(C#N)cc1	none
CCOC(=O)COc1ccc(S(=O)(=O)N2CCN(c3ccccc3F)CC2)cc1	none
Cc1ccccc1NC(=O)Cc1nc(COC(=O)CC(C)c2ccccc2)cs1 (stereo not drawn)	MBD2 DNA inh 20 | UHRF1 DNA bind inactive | MBD2 confirm inactive
COc1ccc(-c2nnn(CCC(=O)O)n2)cc1	MBD2 DNA inh 36 | UHRF1 DNA bind inactive | MBD2 confirm inactive
COc1ccc(OC)c(/C(O)=C/C(=O)C(=O)Nc2ccccc2OC)c1	MBD2 DNA inh 15 | UHRF1 DNA bind inactive | MBD2 confirm inactive
COC(=O)CCC1NC(=O)C(Cc2c[nH]c3ccccc23)NC(=O)C2CC(=O)OC(C)C(NC(=O)C(C)NC(=O)C3CCCN3C(=O)C3CCCN3C(=O)C(C)NC(C)=O)C(=O)NC(CC(C)C)C(=O)NC(CCCCNC(=O)CCC(C(=O)NC(Cc3ccc(O)cc3)C(=O)O)NC1=O)C(=O)NC(Cc1c[nH]c3ccccc13)C(=O)N1CCCC1C(=O)NC(CO)C(=O)N2 (stereo not drawn)	none (no result: B2AR ag, ABHD5-PLIN5 inh, Arr AP2 block, Rin1 Abl inh)
CCOc1ccccc1NC(=O)CCS(=O)(=O)c1ccc(OC)cc1	none
CCOC(=O)C1=C(COC(=O)c2ccc(OC(C)C)cc2)NC(=O)NC1C (stereo not drawn)	none
COc1ccc(C#CCN(C)/C(N)=N/C(=O)OCc2ccccc2)cc1	none (no result: B2AR ag, ABHD5-PLIN5 inh, Arr AP2 block, Rin1 Abl inh)
CC1=CC(=O)c2ccccc2C1=O	none
CN(Cc1ccccc1N1CCCC1)C(=O)c1cc2cc(Cl)ccc2o1	MBD2 DNA inh 31 | UHRF1 DNA bind inactive | MBD2 confirm inactive
O=C(O)CCCCC1CCSS1 (stereo not drawn)	UHRF1 MBD2 ctr 48, MBD2 DNA inh 22 | UHRF1 DNA bind 36 | MBD2 confirm 16
COC(=O)[C@]12C[C@H](CC(=O)N3CCCCC3)C(=O)N(Cc3ccco3)C1=C[C@H](COCc1ccccc1)O[C@@H]2C	none (no result: B2AR ag, ABHD5-PLIN5 inh, Arr AP2 block, Rin1 Abl inh)
S=c1[nH]nc(-c2n[nH]c3c2CCC3)n1N=Cc1cccs1	none (no result: B2AR ag, ABHD5-PLIN5 inh, Arr AP2 block, Rin1 Abl inh)
CCN1CCN(c2ccc(S(=O)(=O)N3CCOCC3)cc2NC(=O)CC(NC(C)=O)c2ccccc2)CC1 (stereo not drawn)	none
O=C(OCn1ncc(Cl)c(Cl)c1=O)c1cccc(C(F)(F)F)c1	none (no result: UHRF1 MBD2 ctr, MBD2 DNA inh)
OC[C@@H]1CN(Cc2ccccc2)C[C@H](n2cnc3c(NC4CC4)ncnc32)O1	none (no result: B2AR ag, Arr AP2 block)
O=C(COC(=O)CCCNC(=O)c1ccc(Cl)cc1)Nc1ccc(Br)cc1	UHRF1 MBD2 ctr 23, MBD2 DNA inh 13 | UHRF1 DNA bind inactive | MBD2 confirm inactive
C/C(=N/NC(=O)CSc1nnc(-c2ccccc2)n1-c1ccc(Cl)cc1)c1cccc(O)c1	none (no result: B2AR ag, ABHD5-PLIN5 inh, Arr AP2 block, Rin1 Abl inh)
CC(=O)OCCNc1cc(N2CCN(C)CC2)c2noc3c2c1C(=O)c1ccccc1-3	UHRF1 MBD2 ctr 36, MBD2 DNA inh 20 | UHRF1 DNA bind 25 | MBD2 confirm inactive
Cc1ccc(C)c(S(=O)(=O)N2CCCOC2CNC(=O)C(=O)NCCc2ccco2)c1 (stereo not drawn)	MBD2 DNA inh 15 | UHRF1 DNA bind inactive | MBD2 confirm inactive
CC1=C2NC(N)=[N+](CC3CC3)C(Cc3ccccc3)[C@@H]2n2c(=O)n(-c3ccccc3)c(=O)n2C1 (stereo partly drawn)	none (no result: B2AR ag, ABHD5-PLIN5 inh, Arr AP2 block, Rin1 Abl inh)
Cn1c(=O)c2c(ncn2CC2OCCO2)n(C)c1=O	MBD2 DNA inh 35 | UHRF1 DNA bind inactive | MBD2 confirm inactive
